Measurements from ChEMBL document CHEMBL5724801, “EUbOPEN Chemogenomics Library - Multiplex” (2024).
Several values for one entry are separate records, joined by “and”; a condition that tells them apart may be missing. Identical values can stand only once.

Tested on: U2OS
Assay: Multiplex assay against U2OS
Assay type: toxicity, cell-based
Settings: human
Method in brief: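 Hoechst33342, BioTracker Green Microtubule Cytoskeleton Dye, MitoTracker Red and Annexin V Alexa Fluor 680 were added to live cells at seeding, and imaging on a CQ1 microscope at 37°C and 5% CO2 followed compound addition. Gating by CellPathfinder machine learning separated cells into Hoechst high-intensity objects or normal cells, then normal cells into healthy, pyknosed or fragmented nuclei, then pyknosed cells into mitotic or apoptotic. Per cents of healthy-nucleus cells are reported for the tubulin, mitochondrial-mass and membrane-permeability phenotypes.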

[1] = 12 h, 1 µM, compound concentration 1 uM
[2] = 12 h, 10 µM, compound concentration 10 uM
[3] = 24 h, 1 µM, compound concentration 1 uM
[4] = 24 h, 10 µM, compound concentration 10 uM
[5] = 48 h, 1 µM, compound concentration 1 uM
[6] = 48 h, 10 µM, compound concentration 10 uM

CN[C@@H](C)C(=O)N[C@H](C(=O)N1CCC[C@H]1C(=O)Nc1snnc1-c1ccccc1)C1CCCCC1 [GDC-0152]
Population Apoptotic (%) [1]: 60% and 89%
Population Fragmented Nuclei (%) [1]: 25% and 21%
Population Healthy Nuclei (%) [1]: 61% and 60%
Population Hoechst High Intensity Objects (%) [1]: 5% and 11%
Population Membrane Permeable-Phenotype (%) [1]: 51% and 50%
Population Mitochondria Different-Phenotype (%) [1]: 24% and 38%
Population Normal (%) [1]: 94% and 88%
Population Pyknosed Nuclei (%) [1]: 13% and 17%
Population Tubulin-Different-Phenotype (%) [1]: 47% and 52%
Total Cell Count [1]: 176 and 121
Population Apoptotic (%) [2]: 72% and 70%
Population Fragmented Nuclei (%) [2]: 39% and 18%
Population Healthy Nuclei (%) [2]: 44% and 65%
Population Hoechst High Intensity Objects (%) [2]: 4% and 5%
Population Membrane Permeable-Phenotype (%) [2]: 65% and 73%
Population Mitochondria Different-Phenotype (%) [2]: 61% and 70%
Population Mitotic Cells (%) [2]: 27% and 29%
Population Normal (%) [2]: 95% and 94%
Population Pyknosed Nuclei (%) [2]: 16% and 15%
Population Tubulin-Different-Phenotype (%) [2]: 76% and 91%
Total Cell Count [2]: 208 and 114
Population Apoptotic (%) [3]: 72% and 85%
Population Fragmented Nuclei (%) [3]: 21% and 34%
Population Healthy Nuclei (%) [3]: 55% and 44%
Population Hoechst High Intensity Objects (%) [3]: 5% and 8%
Population Membrane Permeable-Phenotype (%) [3]: 20% and 25%
Population Mitochondria Different-Phenotype (%) [3]: 18% and 28%
Population Mitotic Cells (%) [3]: 27% and 14%
Population Normal (%) [3]: 94% and 91%
Population Pyknosed Nuclei (%) [3]: 23% and 21%
Population Tubulin-Different-Phenotype (%) [3]: 19% and 27%
Total Cell Count [3]: 196 and 144
Population Apoptotic (%) [4]: 68% and 92%
Population Fragmented Nuclei (%) [4]: 36% and 20%
Population Healthy Nuclei (%) [4]: 43% and 40%
Population Hoechst High Intensity Objects (%) [4]: 3% and 10%
Population Membrane Permeable-Phenotype (%) [4]: 53% and 59%
Population Mitochondria Different-Phenotype (%) [4]: 59% and 65%
Population Normal (%) [4]: 96% and 89%
Population Pyknosed Nuclei (%) [4]: 20% and 38%
Population Tubulin-Different-Phenotype (%) [4]: 59% and 81%
Total Cell Count [4]: 220 and 121
Population Apoptotic (%) [5]: 93% and 88%
Population Fragmented Nuclei (%) [5]: 35%
Population Healthy Nuclei (%) [5]: 32% and 30%
Population Hoechst High Intensity Objects (%) [5]: 8%
Population Membrane Permeable-Phenotype (%) [5]: 16% and 38%
Population Mitochondria Different-Phenotype (%) [5]: 12% and 17%
Population Mitotic Cells (%) [5]: 6% and 11%
Population Normal (%) [5]: 91%
Population Pyknosed Nuclei (%) [5]: 32% and 34%
Population Tubulin-Different-Phenotype (%) [5]: 9% and 27%
Total Cell Count [5]: 246 and 170
Population Apoptotic (%) [6]: 100% and 98%
Population Fragmented Nuclei (%) [6]: 47% and 45%
Population Healthy Nuclei (%) [6]: 22% and 8%
Population Hoechst High Intensity Objects (%) [6]: 11% and 14%
Population Membrane Permeable-Phenotype (%) [6]: 39% and 80%
Population Mitochondria Different-Phenotype (%) [6]: 39% and 50%
Population Mitotic Cells (%) [6]: 0% and 1%
Population Normal (%) [6]: 88% and 85%
Population Pyknosed Nuclei (%) [6]: 29% and 45%
Population Tubulin-Different-Phenotype (%) [6]: 43% and 80%
Total Cell Count [6]: 246 and 138

CSc1nc(NC2CCCC2)c([N+](=O)[O-])c(NC2CCCC2)n1 [GS-39783]
Population Apoptotic (%) [1]: 82% and 80%
Population Fragmented Nuclei (%) [1]: 25% and 18%
Population Healthy Nuclei (%) [1]: 66% and 76%
Population Hoechst High Intensity Objects (%) [1]: 2% and 3%
Population Membrane Permeable-Phenotype (%) [1]: 4%
Population Mitochondria Different-Phenotype (%) [1]: 3% and 0%
Population Mitotic Cells (%) [1]: 17% and 20%
Population Normal (%) [1]: 97% and 96%
Population Pyknosed Nuclei (%) [1]: 8% and 5%
Population Tubulin-Different-Phenotype (%) [1]: 1%
Total Cell Count [1]: 209 and 96
Population Apoptotic (%) [2]: 88% and 100%
Population Fragmented Nuclei (%) [2]: 30% and 19%
Population Healthy Nuclei (%) [2]: 63% and 75%
Population Hoechst High Intensity Objects (%) [2]: 3% and 1%
Population Membrane Permeable-Phenotype (%) [2]: 9%
Population Mitochondria Different-Phenotype (%) [2]: 5% and 0%
Population Mitotic Cells (%) [2]: 11% and 0%
Population Normal (%) [2]: 96% and 98%
Population Pyknosed Nuclei (%) [2]: 5% and 4%
Population Tubulin-Different-Phenotype (%) [2]: 4% and 6%
Total Cell Count [2]: 322 and 145
Population Apoptotic (%) [3]: 87% and 84%
Population Fragmented Nuclei (%) [3]: 22% and 20%
Population Healthy Nuclei (%) [3]: 64% and 68%
Population Hoechst High Intensity Objects (%) [3]: 2% and 1%
Population Membrane Permeable-Phenotype (%) [3]: 2% and 1%
Population Mitochondria Different-Phenotype (%) [3]: 1%
Population Mitotic Cells (%) [3]: 12% and 15%
Population Normal (%) [3]: 97% and 98%
Population Pyknosed Nuclei (%) [3]: 12% and 11%
Population Tubulin-Different-Phenotype (%) [3]: 1% and 0%
Total Cell Count [3]: 269 and 119
Population Apoptotic (%) [4]: 85% and 88%
Population Fragmented Nuclei (%) [4]: 26% and 18%
Population Healthy Nuclei (%) [4]: 66% and 75%
Population Hoechst High Intensity Objects (%) [4]: 2% and 3%
Population Membrane Permeable-Phenotype (%) [4]: 6% and 9%
Population Mitochondria Different-Phenotype (%) [4]: 6% and 2%
Population Mitotic Cells (%) [4]: 14% and 11%
Population Normal (%) [4]: 97% and 96%
Population Pyknosed Nuclei (%) [4]: 6% and 5%
Population Tubulin-Different-Phenotype (%) [4]: 4% and 5%
Total Cell Count [4]: 341 and 164
Population Apoptotic (%) [5]: 88% and 92%
Population Fragmented Nuclei (%) [5]: 18% and 21%
Population Healthy Nuclei (%) [5]: 70% and 71%
Population Hoechst High Intensity Objects (%) [5]: 1% and 0%
Population Membrane Permeable-Phenotype (%) [5]: 3%
Population Mitochondria Different-Phenotype (%) [5]: 1%
Population Mitotic Cells (%) [5]: 11% and 7%
Population Normal (%) [5]: 98% and 100%
Population Pyknosed Nuclei (%) [5]: 11% and 7%
Population Tubulin-Different-Phenotype (%) [5]: 1% and 3%
Total Cell Count [5]: 382 and 185
Population Apoptotic (%) [6]: 89% and 85%
Population Fragmented Nuclei (%) [6]: 23% and 12%
Population Healthy Nuclei (%) [6]: 67% and 81%
Population Hoechst High Intensity Objects (%) [6]: 2% and 0%
Population Membrane Permeable-Phenotype (%) [6]: 5% and 4%
Population Mitochondria Different-Phenotype (%) [6]: 1% and 3%
Population Mitotic Cells (%) [6]: 10% and 14%
Population Normal (%) [6]: 97% and 99%
Population Pyknosed Nuclei (%) [6]: 8% and 6%
Population Tubulin-Different-Phenotype (%) [6]: 2% and 3%
Total Cell Count [6]: 462 and 231
